The text below walks through data of article PMC12518644 (Scientific Reports, 2025).

For the assay, the system named is MDA-MB-231 BC cell line. Nature of the assay: MTT cytotoxicity assay on MDA-MB-231 breast cancer cells. In kind it is cell-based. Particulars: Homo sapiens, MDA-MB-231, 48 h, read-out: IC50 Values, MDA-MB-231, MTT, 48 h. In short, it runs like this:
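Cells grown in DMEM with 10% FBS and 1% antibiotics (100 U/ml penicillin), seeded at 1.0 × 10^4 cells/well, and incubated 24 h at 37 °C under 5% CO2. Medium then replaced with test compound at 6.5, 12.5, 25 or 50 µM for 48 h. MTT (5 mg/mL solution) added for 4 h, formazan dissolved in DMSO, and absorbance read at 570 nm. IC50 derived from dose-response.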
(In general: Tetrazolium dyes change colour on reduction, which living cells bring about.)

`Cc1ccc(S(=O)(=O)n2cc(/C=N/NC(=O)c3cccc4ccccc34)c3ccccc32)cc1` [Compound 5p, (E )-N’ -[(1-Tosyl-1 H -indol-3-yl)methylene]−1-naphthohydrazide]: the IC50 was 18.1 ± 0.2 µM.

As usually defined, the IC50 is the concentration that gives 50% inhibition.
